According to BindingDB's records for doi:10.1021/jm301253y (University of Florida, 2013):

Assays:
Melanocortin receptor 5 = Melanocortin receptor 5 (Mus musculus, UniProt P41149); assay: Agonist activity at mouse MC5 receptor expressed in HEK293 cells after 6 hrs by cAMP-based beta-galactosidase reporter gene assay
Method in brief: (§1)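 HEK-293 cells stably expressing the mouse receptor, kept in DMEM with 10% fetal calf serum, transfected with CRE/β-galactosidase reporter. Efficacy is relative to NDP-MSH on the same plate. EC50 is the mean of duplicate wells from three or more independent experiments, fitted by nonlinear least squares.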

[1] = target: Melanocyte-stimulating hormone receptor (Mus musculus, UniProt Q01727); assay: Agonist activity at mouse MC1 receptor expressed in HEK293 cells after 6 hrs by cAMP-based beta-galactosidase reporter gene assay; method in brief: as §1
Melanocortin receptor 4 = Melanocortin receptor 4 (Mus musculus, UniProt P56450); assay: Agonist activity at mouse MC4 receptor expressed in HEK293 cells after 6 hrs by cAMP-based beta-galactosidase reporter gene assay; method in brief: as §1
Melanocortin receptor 3 = Melanocortin receptor 3 (Mus musculus, UniProt P33033); assay: Agonist activity at mouse MC3 receptor expressed in HEK293 cells after 6 hrs by cAMP-based beta-galactosidase reporter gene assay; method in brief: as §1
Melanocortin receptor 3, sequence (P33033 whole entry): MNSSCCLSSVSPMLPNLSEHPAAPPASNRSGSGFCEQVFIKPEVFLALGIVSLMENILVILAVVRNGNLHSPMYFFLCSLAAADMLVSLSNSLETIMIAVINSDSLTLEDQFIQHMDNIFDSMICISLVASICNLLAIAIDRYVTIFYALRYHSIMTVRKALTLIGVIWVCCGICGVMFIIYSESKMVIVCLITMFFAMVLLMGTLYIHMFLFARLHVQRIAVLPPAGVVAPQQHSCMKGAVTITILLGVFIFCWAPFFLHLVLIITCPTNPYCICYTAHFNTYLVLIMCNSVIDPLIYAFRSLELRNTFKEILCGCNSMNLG

Melanocortin receptor 5, sequence (P41149 whole entry): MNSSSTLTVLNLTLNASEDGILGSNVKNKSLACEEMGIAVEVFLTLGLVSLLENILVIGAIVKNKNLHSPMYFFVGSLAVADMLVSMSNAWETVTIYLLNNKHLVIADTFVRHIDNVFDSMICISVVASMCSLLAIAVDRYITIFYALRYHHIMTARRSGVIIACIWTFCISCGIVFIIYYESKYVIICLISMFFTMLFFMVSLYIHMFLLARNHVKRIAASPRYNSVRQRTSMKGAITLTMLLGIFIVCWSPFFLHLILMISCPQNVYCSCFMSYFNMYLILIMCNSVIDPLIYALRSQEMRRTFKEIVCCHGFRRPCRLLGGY
Melanocyte-stimulating hormone receptor, sequence (Q01727 whole entry): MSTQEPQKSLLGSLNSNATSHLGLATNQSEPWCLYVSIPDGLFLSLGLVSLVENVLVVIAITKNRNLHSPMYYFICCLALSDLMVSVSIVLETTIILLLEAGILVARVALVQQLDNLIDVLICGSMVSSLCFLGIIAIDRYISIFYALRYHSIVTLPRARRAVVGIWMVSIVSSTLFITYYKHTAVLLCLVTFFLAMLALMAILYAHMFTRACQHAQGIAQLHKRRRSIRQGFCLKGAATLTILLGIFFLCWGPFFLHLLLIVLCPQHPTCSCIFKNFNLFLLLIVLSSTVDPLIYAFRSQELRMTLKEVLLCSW
Melanocortin receptor 4, sequence (P56450 whole entry): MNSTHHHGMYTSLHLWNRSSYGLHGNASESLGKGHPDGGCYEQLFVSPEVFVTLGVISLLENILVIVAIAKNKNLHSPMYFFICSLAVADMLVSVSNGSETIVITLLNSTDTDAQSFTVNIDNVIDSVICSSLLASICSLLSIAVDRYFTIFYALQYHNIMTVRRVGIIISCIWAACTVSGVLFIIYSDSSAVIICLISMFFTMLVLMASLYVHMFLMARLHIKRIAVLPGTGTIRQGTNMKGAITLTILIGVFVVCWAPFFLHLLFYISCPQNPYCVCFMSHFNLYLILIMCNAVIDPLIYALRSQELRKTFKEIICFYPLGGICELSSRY

C[C@@H]1NC(=O)[C@H](CC(N)=O)NC(=O)[C@@H](Cc2c[nH]c3ccccc23)[C@]23CCCN2C(=O)[C@@H](CSCC3=O)NC(=O)[C@@H](Cc2ccccc2)NC(=O)[C@H](Cc2cnc[nH]2)NC(=O)[C@@H](NC(=O)[C@@H](N)Cc2ccc(O)cc2)CSSC[C@@H](C(=O)N[C@@H](Cc2ccc(O)cc2)C(N)=O)NC(=O)[C@H](Cc2ccccc2)NC1=O
EC50 (Melanocortin receptor 5): 630 nM
EC50 [1]: 16 nM
EC50 (Melanocortin receptor 4): 1270 nM
EC50 (Melanocortin receptor 3): 7120 nM
